The nature of experiment [1]: inhibitors of TNFa-induced NFkB p65 translocation, primary screen, imaging, HUVEC, MLSMR starter and 10KST1 sets (AID 438;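 active = inhibition above 20% together with a positive visual image hit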;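 note: compound added about 3h40 before a 20 min TNFalpha stimulation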;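 for inhibition: signal is the nuclear over cytoplasmic p65 intensity ratio per well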). Particulars: HUVEC TNFa-induced p65 nuclear translocation; cell count: measured here: nuclei count (cytotoxicity indicator), at 2.08 µM; inhibition: at 2 µM, stronger effect = higher value, 0% TNFa-plus-vehicle, 100% no-TNFa wells.
A short description of experiment [2]: reduction of polyQ htt aggregates in cells – imaging, exon1htt(103Q)mCFP cells, high-content imaging, primary screen (AID 483;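 active = visual image review flags a hit and inhibition of aggregation exceeds 20%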;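 note: compound exposure lasted 3 days before fixation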;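 for nuclei count: percent of the per-plate median nuclei count of sample wells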). Particulars: exon1htt(103Q)mCFP cell line, aggregate imaging, at 2 µM; inhibition of aggregation: stronger effect = higher value; nuclei count: measured here: cell count, toxicity.
Experiment [3] is described as follows: endothelial E-selectin expression blockers – imaging, HUVEC, immunofluorescence, MLSMR starter and 10KST1 sets, primary screen (AID 487;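 active = visually confirmed hit in the image check and inhibition above 20%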;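 for inhibition: signal is fraction of cell area covered by stained E-selectin grains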;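 for nuclei count: 100% = median nuclei count of all wells on the same plate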). The settings on record: HUVEC TNFalpha-induced E-selectin immunofluorescence imaging, at 2 µM; inhibition: stronger effect = higher value; nuclei count: measured here: cell number, toxicity.
The target of experiment [4] is Voltage-gated potassium channel subunit beta-2 (Rattus norvegicus) (UniProt P62483). Nature of the experiment: inhibitors of rat Kvbeta2 reductase activity – biochemical, NADPH fluorescence, primary screen (AID 622;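 active = fluorescence slope higher than the sample average by over 3 SD, cut at about -0.22 in these data, passing the limit was not always enough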;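 note: slope of raw intensity against log time taken from 70 to 1610 s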). Particulars: recombinant KvBeta, 4-cyanobenzaldehyde reduction, at 10 µM, stronger effect = higher value.
Experiment [5] shares this target. Nature of the experiment: enhancers of rat Kvbeta2 NADPH turnover – biochemical, NADPH fluorescence, primary screen (AID 623;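 active = NADPH fluorescence slope more negative than the mean of all samples by about 3 SD, 99.7% confidence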;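 note: fluorescence intensity change per second fitted from 20 to 320 s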). Particulars: Recombinant KvBeta, NADPH fluorescence decrease slope, 10 min; at 10 µM; stronger effect = lower value.
For experiment [6], the target named is Muscarinic acetylcholine receptor M4 (Homo sapiens) (UniProt P08173). The experiment can be described thus: M4-linked GIRK flux change, two-sided – cell-based, HEK293 M4/GIRK, thallium flux, BTC-AM, M4 allosteric agonist project, primary screen (AID 625;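 active = fluorescence slope after compound addition differing from the mean of all tested samples at 99.7% confidence, mostly higher but some lower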;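 note: thallium influx through GIRK channels coupled to M4 in HEK293 cells with BTC-AM dye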). The settings on record: at 10 µM, actives lie on both sides. In outline: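 Assay system: HEK293 cells with M4 receptor and GIRK channels / Controls: carbachol and DMSO controls / Schedule: 1 h dye loading, 2 min kinetic read / Technique: kinetic fluorescence with BTC-AM dye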

Experiment [7] can be described thus: blockers of RIG-like receptor reporter activation – cell-based, Sendai virus stimulus, luciferase, 10K MLSCN set, TLR/RLR signaling modifier project, primary screen (AID 602276;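 active = inhibition at or above 50% at 10 µM; inactive = inhibition below 50%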;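 note: firefly luciferase from ISG56 promoter only with Renilla not read in this screen; 0% = Sendai virus plus DMSO and 100% = medium plus DMSO without virus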). Particulars: HEK293 RL24 IRF3 luciferase reporter, at 10 µM, stronger effect = higher value. For orientation: In a reporter assay the amount or activity of a reporter protein is the signal.
A short description of experiment [8]: TLR3 IRF3 reporter activation blockers – cell-based, poly I:C stimulus, luciferase, 10K MLSCN set, primary screen (AID 602277). Particulars: HEK293-TLR3 RL24 IRF3 luciferase reporter, at 10 µM, stronger effect = higher value.

Calls of active or inactive are those of the source.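 Rule for the calls, unless noted: active = inhibition of the reporter signal at or above 50%; inactive = inhibition below 50%.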

Voltage-gated potassium channel subunit beta-2 (Rattus norvegicus), sequence (P62483 whole entry, looked up): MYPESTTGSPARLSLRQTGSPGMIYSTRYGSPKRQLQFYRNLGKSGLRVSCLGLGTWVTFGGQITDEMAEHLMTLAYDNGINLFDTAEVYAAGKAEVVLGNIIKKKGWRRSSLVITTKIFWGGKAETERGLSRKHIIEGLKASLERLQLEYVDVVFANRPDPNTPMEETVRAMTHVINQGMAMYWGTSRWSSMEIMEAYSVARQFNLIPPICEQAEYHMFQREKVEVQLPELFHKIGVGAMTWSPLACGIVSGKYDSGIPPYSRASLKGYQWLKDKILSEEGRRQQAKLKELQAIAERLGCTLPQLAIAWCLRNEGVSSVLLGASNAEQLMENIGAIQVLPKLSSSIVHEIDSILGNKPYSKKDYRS
Muscarinic acetylcholine receptor M4 (Homo sapiens), sequence (P08173 whole entry, looked up): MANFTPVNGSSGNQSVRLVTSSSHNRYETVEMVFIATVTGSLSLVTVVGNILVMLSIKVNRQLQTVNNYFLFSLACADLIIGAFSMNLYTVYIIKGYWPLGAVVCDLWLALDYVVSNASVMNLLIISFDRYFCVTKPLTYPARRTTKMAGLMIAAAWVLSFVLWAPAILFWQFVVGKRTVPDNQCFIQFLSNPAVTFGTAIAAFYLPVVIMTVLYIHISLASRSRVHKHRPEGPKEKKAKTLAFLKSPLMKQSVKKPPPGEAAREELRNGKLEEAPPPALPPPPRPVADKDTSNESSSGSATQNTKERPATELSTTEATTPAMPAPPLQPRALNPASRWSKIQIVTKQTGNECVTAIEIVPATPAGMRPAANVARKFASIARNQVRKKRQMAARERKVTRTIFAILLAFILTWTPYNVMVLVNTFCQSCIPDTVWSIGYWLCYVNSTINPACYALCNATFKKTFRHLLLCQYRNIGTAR

Broadly, the inhibition is the change of the read-out against control, counted positive when it falls. With `O=C(O)CCCC(=O)NCCc1ccncc1`, the cell count in experiment [1] came out at 425. Moreover, the inhibition in experiment [1] is 8.1% (inactive); in experiment [3], 1.4% (inactive); in experiment [7] it was 3.6% (inactive); in experiment [8], 33.4% (inactive). In addition, the inhibition of aggregation in experiment [2] is -3.6% (inactive). In addition, the nuclei count in experiment [2] and in experiment [3] was 112% throughout. The fluorescence slope in experiment [4] was -0.519 (inactive); in experiment [6] it was 0.00581 (inactive). Also, in experiment [5], the NADPH fluorescence slope is -7e-06 (inactive).
`CCS(=O)(=O)c1ccc(S(=O)(=O)CC)s1`: the cell count in experiment [1] was determined as 412. The inhibition in experiment [1] is -5.5% (inactive); in experiment [3], 10.5% (inactive); in experiment [7], 6.99% (inactive); in experiment [8], 17.4% (inactive). Moreover, the inhibition of aggregation in experiment [2] was 25.8% (inactive). Further, the nuclei count in experiment [2] is 61.1%; in experiment [3], 82.3%. The fluorescence slope in experiment [4] was -0.584 (inactive); in experiment [6], 0.00846 (inactive). Besides, the NADPH fluorescence slope in experiment [5] was -4.4e-05 (inactive).
On to `CCOc1ccccc1NS(=O)(=O)c1c(C)noc1C`, for which, in experiment [1], the cell count is 389. The inhibition in experiment [1] is 5.5% (inactive); in experiment [3] it was -3.1% (inactive); in experiment [7], 0.4% (inactive); in experiment [8], 24.4% (inactive). The inhibition of aggregation in experiment [2] is 42.8% (inactive). Also, the nuclei count stood at 97.1% in experiment [2] and 111% in experiment [3]. Also, the fluorescence slope in experiment [4] is -0.461 (inactive); in experiment [6], 0.00758 (inactive). Further, the NADPH fluorescence slope in experiment [5] is 4.7e-05 (inactive).
Consider `O=C(Nc1c(-c2ccccc2)nc2ccccn12)c1ccco1`, for which, in experiment [1], the cell count is 466. The inhibition in experiment [1] is -7.2% (inactive); in experiment [3], 13.2% (inactive); in experiment [7], -7.17% (inactive); in experiment [8], -12.7% (inactive). Moreover, the inhibition of aggregation in experiment [2] was 8.4% (inactive). Besides, the nuclei count in experiment [2] was 103%; in experiment [3] it was 109%. Also, the fluorescence slope was -0.56 (inactive) in experiment [4] and 0.00475 (inactive) in experiment [6]. In addition, the NADPH fluorescence slope in experiment [5] was 4.7e-05 (inactive).
Consider `CCCCN(Cc1cc2cc(OC)ccc2[nH]c1=O)C(=O)COc1ccccc1`, for which the cell count in experiment [1] turned out to be 348. In addition, the inhibition in experiment [1] is 4.3% (inactive); in experiment [3], -53.3% (inactive); in experiment [7] it was 7.27% (inactive); in experiment [8] it was 13.1% (inactive). In addition, the inhibition of aggregation in experiment [2] was -1.9% (inactive). In addition, the nuclei count in experiment [2] was 117%; in experiment [3], 125%. Also, the fluorescence slope was -0.505 (inactive) in experiment [4] and 0.00376 (inactive) in experiment [6]. Besides, the NADPH fluorescence slope in experiment [5] is -5e-05 (inactive).
With `CCCC(CCC)n1[nH]c(=O)c2c(C)cc(C)nc21`, the cell count in experiment [1] turned out to be 357. The inhibition in experiment [1] was 3.8% (inactive); in experiment [3], -29.5% (inactive); in experiment [7] it was 3.13% (inactive); in experiment [8] it was 4.22% (inactive). Also, the inhibition of aggregation in experiment [2] was 7.5% (inactive). In addition, the nuclei count amounted to 105% in experiment [2] and 114% in experiment [3]. In addition, the results for the fluorescence slope in experiment [4] and in experiment [6] were -0.47 (inactive) and 0.00554 (inactive), respectively. Moreover, the NADPH fluorescence slope in experiment [5] is 3.6e-05 (inactive).
For `Cc1ccc(-c2nnnn2CS(=O)(=O)c2ccccc2)cc1`, the cell count in experiment [1] was 433. The inhibition in experiment [1] is -11.8% (inactive); in experiment [3], -19.4% (inactive); in experiment [7], 16.3% (inactive); in experiment [8], 10.5% (inactive). In experiment [2], the inhibition of aggregation was -9.7% (inactive). For the same molecule, the nuclei count in experiment [2] was found to be 114%; in experiment [3], 122%. For the same molecule, the fluorescence slope was -0.598 (inactive) in experiment [4] and 0.006 (inactive) in experiment [6]. For the same molecule, the NADPH fluorescence slope in experiment [5] is -1.2e-05 (inactive).
As for `Cc1ccc(-c2nnn(CC(=O)N(CC(=O)NC3CCCCC3)c3cnc4ccccc4c3)n2)o1`, the cell count in experiment [1] worked out at 300. Further, the inhibition in experiment [1] is -7.6% (inactive); in experiment [3], -22.9% (inactive); in experiment [7] it was 21% (inactive); in experiment [8] it was 24.7% (inactive). The inhibition of aggregation in experiment [2] was 27.2% (inactive). Also, the values for the nuclei count in experiment [2] and in experiment [3] were 94.4% and 107%, respectively. Also, the fluorescence slope in experiment [4] is -0.523 (inactive); in experiment [6] it was 0.00469 (inactive). For the same molecule, in experiment [5], the NADPH fluorescence slope was -2.2e-06 (inactive).
With `N#C/C(C(=O)c1ccccc1)=C1/CCCN1`, the cell count in experiment [1] was 328. Besides, the inhibition in experiment [1] was 0.4% (inactive); in experiment [3], -66.4% (inactive); in experiment [7] it was 4.87% (inactive); in experiment [8], -17.4% (inactive). Also, in experiment [2], the inhibition of aggregation was -10.6% (inactive). Also, the nuclei count was determined as 109% in experiment [2] and 134% in experiment [3]. Besides, the fluorescence slope in experiment [4] is -0.567 (inactive); in experiment [6], 0.00513 (inactive). Besides, in experiment [5], the NADPH fluorescence slope is -5.4e-05 (inactive).
As to `CSc1nc2c(ccc3ccccc32)o1`, in experiment [1], the cell count was determined as 572. In addition, the inhibition in experiment [1] is 4.2% (inactive); in experiment [3] it was -70.5% (inactive); in experiment [7], -5.19% (inactive); in experiment [8] it was -21.2% (inactive). Moreover, in experiment [2], the inhibition of aggregation is -4.8% (inactive). Also, the values for the nuclei count in experiment [2] and in experiment [3] were 104% and 102%, respectively. Moreover, the figures for the fluorescence slope in experiment [4] and in experiment [6] were -0.566 (inactive) and 0.00656 (inactive), respectively. In addition, the NADPH fluorescence slope in experiment [5] is -1.5e-05 (inactive).
Turning to `CCC(=O)c1ccc(OCCN2CCOCC2)cc1`, the cell count in experiment [1] worked out at 387. For the same molecule, the inhibition in experiment [1] is -5.3% (inactive); in experiment [3], -104% (inactive); in experiment [7], 6.75% (inactive); in experiment [8] it was 7.43% (inactive). For the same molecule, the inhibition of aggregation in experiment [2] was -1.8% (inactive). For the same molecule, the nuclei count stood at 107% in experiment [2] and 120% in experiment [3]. For the same molecule, the fluorescence slope in experiment [4] is -0.566 (inactive); in experiment [6], 0.00623 (inactive). Also, in experiment [5], the NADPH fluorescence slope is -4.5e-05 (inactive).
As for `COc1ccc(OCc2cccc(C(=O)O)c2)cc1`, the cell count in experiment [1] is 623. The inhibition is -1.6% (inactive) in experiment [1], 20.3% (inactive) in experiment [3], 46.4% (inactive) in experiment [7] and 42.2% (inactive) in experiment [8]. The inhibition of aggregation in experiment [2] was -9.3% (inactive). Moreover, the figures for the nuclei count in experiment [2] and in experiment [3] were 55.9% and 111%, respectively. Further, the fluorescence slope in experiment [4] is -0.511 (inactive); in experiment [6], 0.00513 (inactive). Moreover, in experiment [5], the NADPH fluorescence slope is 5e-05 (inactive).
For the molecule `CC(=O)NCCn1c(SCC(=O)NCC2CCCO2)nc2ccccc2c1=O` (centres undefined), the cell count in experiment [1] came to 515. The inhibition is -8.5% (inactive) in experiment [1], 21.7% (inactive) in experiment [3], 3.29% (inactive) in experiment [7] and 12.9% (inactive) in experiment [8]. Besides, the inhibition of aggregation in experiment [2] is 4.3% (inactive). In addition, the nuclei count is 110% in experiment [2] and 103% in experiment [3]. Moreover, the fluorescence slope is -0.471 (inactive) in experiment [4] and 0.00516 (inactive) in experiment [6]. For the same molecule, the NADPH fluorescence slope in experiment [5] is 5.6e-05 (inactive).
As for `CCOC(=O)c1oc2ccccc2c1CSc1nnnn1-c1ccc(OC)cc1`, the cell count in experiment [1] turned out to be 381. In addition, the inhibition was -7.7% (inactive) in experiment [1], -102% (inactive) in experiment [3], 25.7% (inactive) in experiment [7] and 30.2% (inactive) in experiment [8]. In addition, the inhibition of aggregation in experiment [2] is 6.8% (inactive). The nuclei count in experiment [2] is 95.4%; in experiment [3], 110%. Besides, the fluorescence slope in experiment [4] was -0.54 (inactive); in experiment [6], 0.00514 (inactive). In addition, the NADPH fluorescence slope in experiment [5] is -4.1e-05 (inactive).

Values taken from PubChem BioAssay.
